Experimental data: ChEMBL document CHEMBL1155457, “Discovery of the dual orexin receptor antagonist [(7R)-4-(5-chloro-1,3-benzoxazol-2-yl)-7-methyl-1,4-diazepan-1-yl][5-methyl-2-(2H-1,2,3-triazol-2-yl)phenyl]methanone (MK-4305) for the treatment of insomnia” (J Med Chem, 2010)
Activity calls are given as the source filed them. No cut-off for these calls is given here.

What was measured:
[1] = target: T1, Orexin/Hypocretin receptor type 1 (Homo sapiens, UniProt O43613); assay: Displacement of [3H](S)-N-(biphenyl-2-yl)-1-(2-(1-methyl-1H-benzo[d]imidazol-2-ylthio)acetyl)pyrrolidine-2-carboxamide from human OX1R expressed in CHO cells after 3 hrs by scintillation counting; type: cell-based
T1 sequence (O43613 whole entry): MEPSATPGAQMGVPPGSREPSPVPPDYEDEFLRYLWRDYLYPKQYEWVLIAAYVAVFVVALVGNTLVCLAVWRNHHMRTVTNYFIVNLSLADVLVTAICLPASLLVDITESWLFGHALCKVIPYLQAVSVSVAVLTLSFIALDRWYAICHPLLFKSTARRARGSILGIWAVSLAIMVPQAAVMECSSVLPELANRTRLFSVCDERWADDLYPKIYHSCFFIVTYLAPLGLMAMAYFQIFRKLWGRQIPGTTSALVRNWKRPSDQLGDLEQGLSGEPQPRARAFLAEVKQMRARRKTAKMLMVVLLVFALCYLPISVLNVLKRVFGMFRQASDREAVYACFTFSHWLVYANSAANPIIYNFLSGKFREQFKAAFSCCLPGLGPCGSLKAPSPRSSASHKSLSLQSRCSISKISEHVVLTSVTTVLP

[2] = target: T1, Orexin/Hypocretin receptor type 1; assay: Displacement of [3H]N-cyclobutyl-5-methyl-N-(2-(1-methyl-1H-benzo[d]imidazol-2-ylthio)ethyl)-2-(2H-1,2,3-triazol-2-yl)benzamide from human OX1R expressed in CHO cells after 20 hrs by scintillation counting; type: cell-based
[3] = target: T2, Orexin receptor type 2 (Homo sapiens, UniProt O43614); assay: Displacement of [3H](S)-N-(2-(1H-pyrrol-1-yl)phenyl)-1-(2-(1-methyl-1H-benzo[d]imidazol-2-ylthio)acetyl)pyrrolidine-2-carboxamide from human OX2R expressed in CHO cells after 3 hrs by scintillation counting; type: cell-based
T2 sequence (O43614 whole entry): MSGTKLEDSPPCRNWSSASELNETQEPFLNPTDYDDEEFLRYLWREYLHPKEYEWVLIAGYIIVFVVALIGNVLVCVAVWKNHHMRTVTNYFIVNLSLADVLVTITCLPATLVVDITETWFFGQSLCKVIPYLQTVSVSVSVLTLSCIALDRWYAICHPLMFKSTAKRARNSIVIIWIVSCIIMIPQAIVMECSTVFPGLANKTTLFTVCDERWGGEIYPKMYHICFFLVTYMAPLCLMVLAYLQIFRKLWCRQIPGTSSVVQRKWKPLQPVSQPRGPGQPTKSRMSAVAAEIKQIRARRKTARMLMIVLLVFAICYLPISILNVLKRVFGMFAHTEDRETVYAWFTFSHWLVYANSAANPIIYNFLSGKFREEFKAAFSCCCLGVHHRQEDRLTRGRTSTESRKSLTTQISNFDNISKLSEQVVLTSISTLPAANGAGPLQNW

[4] = target: T1, Orexin/Hypocretin receptor type 1; assay: Antagonist activity at human OX1R expressed in CHO cells assessed as inhibition of orexin-A-induced intracellular calcium mobilization after 5 mins by FLIPR assay; type: functional, cell-based
[5] = target: T2, Orexin receptor type 2; assay: Antagonist activity at human OX2R expressed in CHO cells assessed as inhibition of orexin-A-induced intracellular calcium mobilization after 5 mins by FLIPR assay; type: functional, cell-based
[6] = Clearance in dog at 0.5 mg/kg, iv; type: ADME, organism-based, Canis lupus familiaris; set-up: dose 0.5 mg/kg, route intravenous; details: in vivo
Summary of the method: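 Dogs received an IV dose with DMSO as vehicle (n = 3). Clearance was derived from plasma pharmacokinetics.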

[7] = Lipophilicity, log P of the compound; type: physicochemical; details: octanol/water
[8] = test system: Rattus norvegicus; assay: Antiinsomnic activity in Sprague-Dawley rat assessed as decrease in active wake duration at 30 mg/kg/day, po measured with 3 to 4 hrs post last dose; type: functional, organism-based
Summary of the method: (§1)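 Telemetry-implanted rats with ECoG and EMG electrodes placed under isoflurane, recovered at least two weeks, 12 h light:dark cycle. 30 mg/kg free base suspended in 20% aqueous TPGS given by oral gavage 5 h into the active phase. Crossover design with four rats, one week on drug and one on vehicle. Automated staging in 30 min bins, averaged over seven nights, mixed ANOVA.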

[9] = test system: Rattus norvegicus; assay: Antiinsomnic activity in Sprague-Dawley rat assessed as increase in rapid-eye movement at 30 mg/kg/day, po measured with 3 to 4 hrs post last dose; type: functional, organism-based; summary of the method: as §1
[10] = test system: Rattus norvegicus; assay: Antiinsomnic activity in Sprague-Dawley rat assessed as increase in delta sleep duration at 30 mg/kg/day, po measured with 3 to 4 hrs post last dose; type: functional, organism-based; summary of the method: as §1
[11] = test system: Rattus norvegicus; assay: Antiinsomnic activity in Sprague-Dawley rat assessed as decrease in light sleep duration at 30 mg/kg/day, po measured with 3 to 4 hrs post last dose; type: functional, organism-based; summary of the method: as §1
[12] = Cmax in Sprague-Dawley rat CSF at 30 mg/kg/day, po; type: ADME, organism-based, Cerebrospinal fluid; set-up: dose 30 mg/kg/day, route oral
[13] = Drug level in Sprague-Dawley rat CSF at 30 mg/kg/day, po; type: ADME, organism-based, Cerebrospinal fluid; set-up: route oral; details: in vivo, read-out: Drug uptake
[14] = test system: Rattus norvegicus; assay: In vivo occupancy of human OX2R ubiquitously overexpressed in iv dosed transgenic rat after 30 mins; type: functional
Summary of the method: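 Transgenic human OX2R rats were infused IV over 30 min at 0.1-2.0 mg/kg in 25% hydroxypropyl-β-cyclodextrin, then sacrificed. Brain homogenate at 10 mg tissue/mL was incubated with 200 pM radioligand at room temperature and filtered at 2-15 min. Nonspecific binding was set with 1 μM unlabeled DORA. Occupancy = (1 - slope_drug/slope_vehicle) × 100; Occ90 came from nonlinear fit.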

[15] = Drug level in human OX2R overexpressing transgenic rat plasma at 1.34 mg/kg, iv after 30 mins; type: ADME, organism-based; set-up: dose 1.34 mg/kg, route intravenous; details: read-out: Drug uptake
Summary of the method: (§2)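 Transgenic rats expressing human OX2R received a 30 min IV infusion, 0.1-2.0 mg/kg, in 25% hydroxypropyl-β-cyclodextrin. They were then sacrificed, and brain, plasma and CSF were frozen. Drug levels were measured by LCMS.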

[16] = Drug level in human OX2R overexpressing transgenic rat brain at 1.34 mg/kg, iv after 30 mins; type: ADME, organism-based; set-up: dose 1.34 mg/kg, route intravenous; details: read-out: Drug uptake; summary of the method: as §2
[17] = Drug level in human OX2R overexpressing transgenic rat CSF at 1.34 mg/kg, iv after 30 mins; type: ADME, organism-based, Cerebrospinal fluid; set-up: dose 1.34 mg/kg, route intravenous; details: read-out: Drug uptake; summary of the method: as §2
[18] = test system: Rattus norvegicus; assay: In vivo occupancy of human OX2R ubiquitously overexpressed in transgenic rat at 30 mg/kg/day, iv after 30 mins; type: functional
[19] = Thermal stability of the compound; type: physicochemical
[20] = Chemical stability in pH-dependent solution; type: physicochemical
[21] = Aqueous solubility of the compound; type: physicochemical; details: buffer
[22] = Genotoxicity in Salmonella Typhimurium by Ames test; type: toxicity; details: salmonella enterica subsp. enterica serovar typhimurium
[23] = species on record: Canis familiaris; assay: Cardiotoxicity in dog; type: toxicity, organism-based, Canis lupus familiaris; details: in vivo
[24] = Plasma protein binding in rat; type: ADME, cell-free; details: read-out: PPB
[25] = Plasma protein binding in human; type: ADME, cell-free; details: read-out: PPB
[26] = test system: Rattus norvegicus; assay: Clearance in rat at 2 mg/kg, iv; type: ADME, organism-based; set-up: dose 2 mg/kg, route intravenous; details: in vivo
Summary of the method: (§3)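 IV PK in DMSO vehicle: rat at 2 mg/kg, dog at 0.5 mg/kg. Clearance, Vd_ss and terminal half-life were derived from plasma levels.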

[27] = Volume of distribution at steady state in rat at 2 mg/kg, iv; type: ADME, organism-based; set-up: dose 2 mg/kg, route intravenous; details: in vivo, read-out: Vdss; summary of the method: as §3
[28] = Terminal half life in rat at 2 mg/kg, iv; type: ADME, organism-based; set-up: dose 2 mg/kg, route intravenous; details: in vivo, read-out: beta t1/2 (converted); summary of the method: as §3
[29] = Volume of distribution at steady state in dog at 0.5 mg/kg, iv; type: ADME, organism-based, Canis lupus familiaris; set-up: dose 0.5 mg/kg, route intravenous; details: in vivo, read-out: Vdss; summary of the method: as §3
[30] = Terminal half life in dog at 0.5 mg/kg, iv; type: ADME, organism-based, Canis lupus familiaris; set-up: dose 0.5 mg/kg, route intravenous; details: in vivo, read-out: beta t1/2 (converted); summary of the method: as §3
[31] = AUC in dog at 3 mg/kg, po; type: ADME, organism-based, Canis lupus familiaris; set-up: dose 3 mg/kg, route oral; details: plasma
[32] = Cmax in dog at 3 mg/kg, po; type: ADME, organism-based, Canis lupus familiaris; set-up: dose 3 mg/kg, route oral; details: in vivo
[33] = Oral bioavailability in dog at 3 mg/kg; type: ADME, organism-based, Canis lupus familiaris; details: in vivo
[34] = Tmax in dog at 3 mg/kg, po; type: ADME, organism-based, Canis lupus familiaris; set-up: dose 3 mg/kg, route oral; details: in vivo
[35] = AUC in rat at 10 mg/kg, po; type: ADME, organism-based; set-up: dose 10 mg/kg, route oral; details: plasma
[36] = Cmax in rat at 10 mg/kg, po; type: ADME, organism-based; set-up: dose 10 mg/kg, route oral; details: in vivo
[37] = Tmax in rat at 10 mg/kg, po; type: ADME, organism-based; set-up: dose 10 mg/kg, route oral; details: in vivo
[38] = Oral bioavailability in rat at 10 mg/kg; type: ADME, organism-based; details: in vivo
[39] = test system: Rattus norvegicus; assay: Antiinsomnic activity in Sprague-Dawley rat assessed as decrease in active wake duration at 10 mg/kg/day, po […]; type: functional, organism-based
Summary of the method: (§4)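 Rats carried telemetry implants recording ECoG/EMG (sampled at 500 Hz) and had recovered at least 2 weeks after surgery. They were on a 12:12 light cycle with lights off at 04:00. After 2 days of vehicle habituation, four rats were dosed by oral gavage in 20% aqueous TPGS at 09:00, 5 h into the active phase. The design was a one-week crossover against vehicle. Recording ran 23 h; stages were auto-scored in 30-min bins, averaged over 7 days and compared by mixed-model ANOVA at each time point.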

[40] = test system: Rattus norvegicus; assay: Antiinsomnic activity in Sprague-Dawley rat assessed as increase in rapid-eye movement at 10 mg/kg/day, po measured with 3 to 4 hrs post last dose; type: functional, organism-based; summary of the method: as §4
[41] = test system: Rattus norvegicus; assay: Antiinsomnic activity in Sprague-Dawley rat assessed as increase in delta sleep duration at 10 mg/kg/day, po measured with 3 to 4 hrs post last dose; type: functional, organism-based; summary of the method: as §4
[42] = test system: Rattus norvegicus; assay: Antiinsomnic activity in Sprague-Dawley rat assessed as decrease in light sleep duration at 10 mg/kg/day, po measured with 3 to 4 hrs post last dose; type: functional, organism-based; summary of the method: as §4
[43] = Drug level in Sprague-Dawley rat plasma at 10 mg/kg/day, po after 1 hr; type: ADME, organism-based; set-up: route oral; details: read-out: Drug uptake
[44] = Drug level in Sprague-Dawley rat CSF at 10 mg/kg/day, po after 1 hr; type: ADME, organism-based, Cerebrospinal fluid; set-up: route oral; details: read-out: Drug uptake
[45] = Fraction unbound in rat plasma; type: ADME, cell-free
[46] = Clearance in rat at 10 mg/kg, iv; type: ADME, organism-based; set-up: dose 10 mg/kg, route intravenous; details: in vivo

C[C@@H]1CCN(c2ncc3ccccc3n2)CCN1C(=O)c1ccccc1-n1nccn1
Ki [1]: 6.2 nM | Ki [2]: 6.2 nM | Ki [3]: 0.47 nM | IC50 [4]: 26 nM | IC50 [5]: 18 nM | clearance [6]: 6.4 mL/min/kg

Cc1ccc(-n2nccn2)c(C(=O)N2CCN(c3nc4cc(Cl)ccc4o3)CC[C@H]2C)c1 [SUVOREXANT]
logP [7]: 3.6 | Activity [8]: Active | Activity [9]: Active | Activity [10]: Active | Activity [11]: Active | Cmax [12]: 2100 nM | concentration [13]: 21 nM | Activity [14]: 1.34 mg/kg | concentration at 0.5 h [15]: 1070 nM | concentration at 0.5 h [16]: 1180 nM | concentration at 0.5 h [17]: 13 nM | Activity [18]: >90% | Stability [19]: Stable | Stability [20]: Stable | solubility [21]: Soluble | Activity [22]: Non-toxic | Activity [23]: Non-toxic | fraction unbound [24]: 0.01 | fraction unbound [25]: 0.01 | clearance [26]: 44 mL/min/kg | Vd [27]: 2.6 L/kg | half-life [28]: 36 min | clearance [6]: 4 mL/min/kg | Vd [29]: 0.8 L/kg | half-life [30]: 198 min | AUC [31]: 16.9 µM·h | Cmax [32]: 3200 nM | bioavailability [33]: 56% | Tmax [34]: 30 min | AUC [35]: 1.7 µM·h | Cmax [36]: 480 nM | Tmax [37]: 30 min | bioavailability [38]: 19%

C[C@H]1CCN(c2ncc3ccccc3n2)CCN1C(=O)c1ccccc1-n1nccn1
Ki [1]: 54 nM | Ki [2]: 54 nM | Ki [3]: 8.5 nM

Cc1ccc(-n2nccn2)c(C(=O)N2CCN(c3ncc4cc(F)ccc4n3)CC[C@H]2C)c1
logP [7]: 3 | Activity [39]: Active | Activity [40]: Active | Activity [41]: Active | Activity [42]: Active | concentration at 1 h [43]: 20 nM | concentration at 1 h [44]: 1000 nM | fraction unbound [45]: 0.03 | clearance [6]: 5.2 mL/min/kg | bioavailability [33]: 37% | bioavailability [38]: 47% | clearance [46]: 33 mL/min/kg
